This passage reports MIC, Activity and inhibition results from ChEMBL document CHEMBL3297718, “Ultrasound-assisted one-pot four-component synthesis of novel 2-amino-3-cyanopyridine derivatives bearing 5-imidazopyrazole scaffold and their biological broadcast” (Eur J Med Chem, 2014).

Converted amounts (≈) assume the structure as drawn. Bounds are passed on as bounds.

The test system of data set [1] is Escherichia coli. The data set is described as follows: Antimicrobial activity against Escherichia coli MTCC 443 by broth microdilution method. It is filed as functional. A digest of the protocol:
(§1)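 Broth microdilution following NCCLS. Compounds were diluted in 2% DMSO in water. Fungi were grown in Sabouraud dextrose broth. Inoculum was set to 10⁸ CFU mL⁻¹ by turbidity. A primary serial-dilution screen was followed by a secondary set of lower dilutions for primary actives. Tubes were incubated at 37 °C, with growth noted at 24 and 48 h. MIC was the highest dilution preventing turbidity after spot subculture.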

Data set [2] relates to Mycobacterium tuberculosis. The data set is described as follows: Antitubercular activity against Mycobacterium tuberculosis H37Rv. It is filed as functional. A digest of the protocol: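 M. tuberculosis H37Rv was grown on Lowenstein–Jensen medium with compound at a single concentration of 250, and compared against control tubes of medium alone with the organism. Results are given as % inhibition, and the concentration giving complete inhibition of colonies was taken as the active concentration.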

Data set [3] in a line: Antioxidant activity assessed as ferric ion reducing activity using fe3+-TPTZ at 200 mg/ml measured as ascorbic acid per 100 g sample by FRAP assay. It is filed as physicochemical. A digest of the protocol: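 FRAP assay, modified Benzie–Strain. Reagent combined TPTZ in 40 mM HCl, aqueous FeCl₃·6H₂O and acetate buffer at pH 3.6. Sample solution was mixed with 3 mL reagent and incubated 25 min at 37 °C. Fe(II)–TPTZ absorbance was read at 593 nm against an ascorbic acid standard. Results are given as ascorbic equivalents, mmol/100 g compound.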

Data set [4] concerns Bacillus subtilis. As to the kind of experiment: Antimicrobial activity against Bacillus subtilis MTCC 441 by broth microdilution method. It is filed as functional. A digest of the protocol: as §1
In general terms: Dilution methods test growth across graded concentrations, often in twofold steps.

Data set [5] deals with Clostridium tetani. The data set is described as follows: Antimicrobial activity against Clostridium tetani MTCC 449 by broth microdilution method. The data set is classed as functional.
For data set [6], the system named is Candida albicans. The data set is described as follows: Antimicrobial activity against Candida albicans MTCC 227 by broth microdilution method. It is filed as functional. A digest of the protocol: as §1
Data set [7] relates to Salmonella typhi. The data set is described as follows: Antimicrobial activity against Salmonella typhi MTCC 98 by broth microdilution method. The note with it: Salmonella enterica. It is filed as functional, Salmonella enterica subsp. enterica serovar Typhi.
Data set [8] concerns Mycobacterium tuberculosis. The data set is described as follows: Antitubercular activity against Mycobacterium tuberculosis H37Rv at 250 ug/ml. The data set is classed as functional.
The test system of data set [9] is Vibrio cholerae. As to the kind of experiment: Antimicrobial activity against Vibrio cholerae MTCC 3906 by broth microdilution method. It is filed as functional.
For data set [10], the system named is Streptococcus pneumoniae. As to the kind of experiment: Antimicrobial activity against Streptococcus pneumoniae MTCC 1936 by broth microdilution method. The data set is classed as functional.
Data set [11] deals with Aspergillus fumigatus. The data set is described as follows: Antimicrobial activity against Aspergillus fumigatus MTCC 3008 by broth microdilution method. The data set is classed as functional. A digest of the protocol:
as §1

For the compound `COc1ccc(-c2cc(-c3c(C)nn(-c4ccccc4)c3-n3ccnc3)c(C#N)c(N)n2)cc1`, the MIC in data set [1] is 125 µg/mL (≈ 279 µM); in [2], 62.5 µg/mL (≈ 140 µM); in data set [4] it was 100 µg/mL (≈ 223 µM); in [5], 200 µg/mL (≈ 447 µM); in [6], greater than 1000 µg/mL; in [7] it was 200 µg/mL (≈ 447 µM). In addition, the MIC in data set [9] stood at 200 µg/mL (≈ 447 µM); in data set [10], 125 µg/mL (≈ 279 µM); in [11], 1000 µg/mL (≈ 2230 µM). In addition, in data set [3], the Activity is recorded as 400.22 mmol. In data set [8], the inhibition at 250 µg/mL was 94%.
On to `Cc1cn(-c2c(-c3cc(-c4ccco4)nc(N)c3C#N)c(C)nn2-c2ccccc2)cn1`, for which the MIC is 250 µg/mL (≈ 593 µM) in [1]; 100 µg/mL (≈ 237 µM) in data set [2]; 500 µg/mL (≈ 1190 µM) in [4]; 500 µg/mL (≈ 1190 µM) in [5]; greater than 1000 µg/mL in data set [6]; 200 µg/mL (≈ 475 µM) in [7]. For the same compound, the MIC is 200 µg/mL (≈ 475 µM) in [9], 250 µg/mL (≈ 593 µM) in [10] and greater than 1000 µg/mL in [11]. Besides, the Activity in data set [3] amounted to 397.24 mmol. Besides, the inhibition at 250 µg/mL in data set [8] is 92%.
Turning to `Cc1nn(-c2ccccc2)c(-n2ccnc2)c1-c1cc(-c2ccco2)nc(N)c1C#N`, the MIC in data set [1] came out at 250 µg/mL (≈ 614 µM); in data set [2], 25 µg/mL (≈ 61.4 µM); in [4], 100 µg/mL (≈ 245 µM); in data set [5], 150 µg/mL (≈ 368 µM); in data set [6], 500 µg/mL (≈ 1230 µM); in data set [7] it was 100 µg/mL (≈ 245 µM). In addition, the results for the MIC in data set [9], in data set [10] and in data set [11] were 100 µg/mL (≈ 245 µM), 100 µg/mL (≈ 245 µM) and greater than 1000 µg/mL, respectively. The Activity in data set [3] was 456.32 mmol. Further, testing at 250 µg/mL in data set [8] gave an inhibition of 96%.
`Cc1nn(-c2ccccc2)c(-n2ccnc2)c1C=O`: the MIC in [1] is 100 µg/mL (≈ 396 µM); in [2], 100 µg/mL (≈ 396 µM); in data set [4] it was 250 µg/mL (≈ 991 µM); in data set [5] it was 250 µg/mL (≈ 991 µM); in [6], greater than 1000 µg/mL; in data set [7] it was 125 µg/mL (≈ 495 µM). Further, the figures for the MIC in data set [9], in data set [10] and in data set [11] were 250 µg/mL (≈ 991 µM), 500 µg/mL (≈ 1980 µM) and greater than 1000 µg/mL, respectively. Further, the Activity in data set [3] turned out to be 242.88 mmol. Besides, the inhibition at 250 µg/mL in data set [8] was determined as 91%.

Broadly, the MIC is the lowest concentration that inhibits growth of the organism. Usually inhibition stands for how much of the control response was suppressed.
